Experimental data: ChEMBL document CHEMBL4321823, “Benzyl Phenylsemicarbazides: A Chemistry-Driven Approach Leading to G Protein-Biased Dopamine D4 Receptor Agonists with High Subtype Selectivity” (J Med Chem, 2019)

Columns and labels:
D(2) dopamine receptor = D(2) dopamine receptor (Homo sapiens, UniProt P14416); experiment: Displacement of [3H] Spiperone from human D2L receptor expressed in CHO cells by competitive radioligand binding assay; format: cell-based
[1] = biological target: T1, 5-hydroxytryptamine receptor 1A (Homo sapiens, UniProt P08908); experiment: Displacement of [3H] WAY100635 from 5HT1A receptor (unknown origin)
T1 sequence (P08908 whole entry): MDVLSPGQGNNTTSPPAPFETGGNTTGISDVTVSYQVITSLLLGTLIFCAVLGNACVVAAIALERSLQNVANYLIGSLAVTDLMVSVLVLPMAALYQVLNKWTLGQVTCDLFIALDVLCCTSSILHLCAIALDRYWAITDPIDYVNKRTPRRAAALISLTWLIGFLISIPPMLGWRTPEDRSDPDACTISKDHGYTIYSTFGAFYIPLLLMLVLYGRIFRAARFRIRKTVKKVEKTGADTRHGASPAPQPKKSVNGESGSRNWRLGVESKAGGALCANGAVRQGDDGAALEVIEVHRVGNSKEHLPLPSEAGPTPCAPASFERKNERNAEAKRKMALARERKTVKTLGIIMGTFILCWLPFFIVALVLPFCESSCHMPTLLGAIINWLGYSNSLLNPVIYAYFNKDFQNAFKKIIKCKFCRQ
Method in brief: (§1)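 Radioligand competition binding; Ki given as mean ± SD from two individual experiments, each run in triplicate.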

[2] = biological target: Kappa-type opioid receptor (Homo sapiens, UniProt P41145); experiment: Displacement of [3H] diprenorphine from kappa opioid receptor (unknown origin); method in brief: as §1
Homo sapiens [3] = species on record: Homo sapiens; experiment: Selectivity index, ratio of Ki for displacement of [3H] Spiperone from human D2L receptor expressed in CHO cells to Ki for displacement of [3H] Spiperone from human D4.4 receptor expressed in CHO cells; format: cell-based
Method in brief: (§2)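 Competition binding against [3H]spiperone on membranes of CHO cells stably expressing cloned human D2L, D2S, D3 or D4.4 receptors. Ki from monophasic curve fits; mean ± SEM of three to seven experiments, each in triplicate. Selectivity calculated as Ki(D2L, D2S or D3) divided by Ki(D4.4).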

[4] = biological target: T2, Alpha-1A adrenergic receptor (Homo sapiens, UniProt P35348); experiment: Displacement of [3H] prazosin from alpha1A adrenergic receptor (unknown origin)
T2 sequence (P35348 whole entry): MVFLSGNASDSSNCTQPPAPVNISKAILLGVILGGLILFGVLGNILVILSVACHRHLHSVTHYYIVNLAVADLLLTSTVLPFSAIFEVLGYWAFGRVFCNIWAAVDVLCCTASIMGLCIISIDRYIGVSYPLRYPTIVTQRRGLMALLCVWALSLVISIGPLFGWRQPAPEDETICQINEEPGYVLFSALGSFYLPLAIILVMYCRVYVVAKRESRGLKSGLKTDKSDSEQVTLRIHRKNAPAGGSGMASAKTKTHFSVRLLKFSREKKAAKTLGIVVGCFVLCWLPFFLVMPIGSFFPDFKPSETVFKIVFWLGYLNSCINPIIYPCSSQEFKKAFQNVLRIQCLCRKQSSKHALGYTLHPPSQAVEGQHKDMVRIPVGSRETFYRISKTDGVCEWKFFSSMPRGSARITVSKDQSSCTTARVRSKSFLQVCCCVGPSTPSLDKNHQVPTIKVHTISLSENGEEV

[5] = biological target: T3, Alpha-2A adrenergic receptor (Homo sapiens, UniProt P08913); experiment: Displacement of [3H] RX821002 from alpha2A adrenergic receptor (unknown origin)
T3 sequence (P08913 whole entry): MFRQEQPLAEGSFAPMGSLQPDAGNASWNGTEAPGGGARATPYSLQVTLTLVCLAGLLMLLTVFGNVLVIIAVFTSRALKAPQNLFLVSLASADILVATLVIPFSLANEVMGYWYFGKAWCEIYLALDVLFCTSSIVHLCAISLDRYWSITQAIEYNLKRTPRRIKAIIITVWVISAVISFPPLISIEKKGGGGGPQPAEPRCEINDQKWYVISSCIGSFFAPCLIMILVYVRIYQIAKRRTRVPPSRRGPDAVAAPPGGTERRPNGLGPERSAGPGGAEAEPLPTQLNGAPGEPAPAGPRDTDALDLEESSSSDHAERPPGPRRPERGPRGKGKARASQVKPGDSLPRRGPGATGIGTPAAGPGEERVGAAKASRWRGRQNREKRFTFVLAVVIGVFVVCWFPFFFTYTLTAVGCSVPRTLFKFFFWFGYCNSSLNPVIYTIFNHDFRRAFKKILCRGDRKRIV

Homo sapiens [6] = species on record: Homo sapiens; experiment: Selectivity index, ratio of Ki for displacement of [3H] Spiperone from human D3 receptor expressed in CHO cells to Ki for displacement of [3H] Spiperone from human D4.4 receptor expressed in CHO cells; format: cell-based; method in brief: as §2
D(4) dopamine receptor [7] = biological target: T4, D(4) dopamine receptor (Homo sapiens, UniProt P21917); experiment: Displacement of [3H] Spiperone from human D4.4 receptor expressed in CHO cells by competitive radioligand binding assay; format: cell-based
T4 sequence (P21917 whole entry): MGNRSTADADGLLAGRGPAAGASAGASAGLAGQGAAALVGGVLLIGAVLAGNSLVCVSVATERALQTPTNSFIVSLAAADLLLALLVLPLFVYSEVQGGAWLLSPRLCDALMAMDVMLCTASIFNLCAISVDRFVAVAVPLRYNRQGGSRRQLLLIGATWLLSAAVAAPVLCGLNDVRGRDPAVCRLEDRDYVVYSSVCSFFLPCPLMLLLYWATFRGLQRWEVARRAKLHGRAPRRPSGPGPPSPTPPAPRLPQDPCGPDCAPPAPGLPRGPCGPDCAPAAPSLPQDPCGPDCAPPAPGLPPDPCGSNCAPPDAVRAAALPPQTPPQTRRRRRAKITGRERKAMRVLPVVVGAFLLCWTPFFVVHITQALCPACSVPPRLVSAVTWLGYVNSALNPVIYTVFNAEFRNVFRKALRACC

Homo sapiens [8] = species on record: Homo sapiens; experiment: Selectivity index, ratio of Ki for displacement of [3H] Spiperone from human D2S receptor expressed in CHO cells to Ki for displacement of [3H] Spiperone from human D4.4 receptor expressed in CHO cells; format: cell-based; method in brief: as §2
D(1B) dopamine receptor = D(1B) dopamine receptor (Homo sapiens, UniProt P21918); experiment: Displacement of [3H] SCH23390 from D5 receptor (unknown origin)
D(4) dopamine receptor [9] = biological target: T4, D(4) dopamine receptor; experiment: Antagonist activity at […] D4 receptor (unknown origin) expressed in HEK293 cells co-expressing beta-arrestin2 assessed as inhibition of quinpirole-induced beta-arrestin2 recruitment preincubated for 30 mins followed by quinpirole addition and further incubated for 6 hrs by Path-Hunter assay; format: cell-based
D(1A) dopamine receptor = D(1A) dopamine receptor (Homo sapiens, UniProt P21728); experiment: Displacement of [3H] SCH23390 from D1 receptor (unknown origin)
Mu-type opioid receptor = Mu-type opioid receptor (Homo sapiens, UniProt P35372); experiment: Displacement of [3H] diprenorphine from mu opioid receptor (unknown origin); method in brief: as §1
[10] = biological target: Beta-1 adrenergic receptor (Homo sapiens, UniProt P08588); experiment: Displacement of [3H] CGP12177 from beta1 adrenergic receptor (unknown origin)
Chain of Beta-1 adrenergic receptor (P08588 whole entry): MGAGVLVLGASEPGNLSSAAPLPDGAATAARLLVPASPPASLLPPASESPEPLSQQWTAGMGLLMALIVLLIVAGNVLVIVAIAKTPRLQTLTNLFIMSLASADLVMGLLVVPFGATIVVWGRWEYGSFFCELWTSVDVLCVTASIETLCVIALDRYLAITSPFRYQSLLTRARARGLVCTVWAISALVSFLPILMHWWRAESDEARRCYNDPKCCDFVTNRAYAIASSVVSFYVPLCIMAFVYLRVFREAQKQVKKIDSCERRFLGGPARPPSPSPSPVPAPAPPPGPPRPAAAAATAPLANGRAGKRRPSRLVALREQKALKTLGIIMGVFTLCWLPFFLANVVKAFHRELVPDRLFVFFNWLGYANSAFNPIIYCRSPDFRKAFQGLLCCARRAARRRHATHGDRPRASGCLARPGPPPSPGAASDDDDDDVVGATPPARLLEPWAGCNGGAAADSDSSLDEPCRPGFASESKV

Chain of D(2) dopamine receptor (P14416 whole entry): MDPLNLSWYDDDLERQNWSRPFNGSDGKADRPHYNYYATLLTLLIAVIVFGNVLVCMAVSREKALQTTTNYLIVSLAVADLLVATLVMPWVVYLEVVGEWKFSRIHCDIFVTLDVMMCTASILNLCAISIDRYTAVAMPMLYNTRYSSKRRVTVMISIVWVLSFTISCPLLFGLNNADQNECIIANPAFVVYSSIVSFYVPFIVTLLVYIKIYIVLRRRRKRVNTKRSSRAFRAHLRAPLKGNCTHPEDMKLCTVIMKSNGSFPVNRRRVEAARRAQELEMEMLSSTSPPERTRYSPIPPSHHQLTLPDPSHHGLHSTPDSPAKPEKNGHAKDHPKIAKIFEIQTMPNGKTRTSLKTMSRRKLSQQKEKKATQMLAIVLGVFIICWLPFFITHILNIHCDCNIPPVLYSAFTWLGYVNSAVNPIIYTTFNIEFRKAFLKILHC
Chain of D(1A) dopamine receptor (P21728 whole entry): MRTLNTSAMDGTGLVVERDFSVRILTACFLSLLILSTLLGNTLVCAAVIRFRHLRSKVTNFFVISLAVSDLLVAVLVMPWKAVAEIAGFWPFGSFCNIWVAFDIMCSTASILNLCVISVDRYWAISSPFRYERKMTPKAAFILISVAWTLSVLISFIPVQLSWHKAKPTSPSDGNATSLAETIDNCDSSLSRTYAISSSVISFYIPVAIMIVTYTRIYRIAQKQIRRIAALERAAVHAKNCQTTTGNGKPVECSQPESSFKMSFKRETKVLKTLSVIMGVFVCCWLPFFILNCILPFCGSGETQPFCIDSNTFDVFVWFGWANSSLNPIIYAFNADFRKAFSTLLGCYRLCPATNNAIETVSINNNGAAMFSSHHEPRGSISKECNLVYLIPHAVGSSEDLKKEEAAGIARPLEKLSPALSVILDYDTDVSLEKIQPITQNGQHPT
Chain of Mu-type opioid receptor (P35372 whole entry): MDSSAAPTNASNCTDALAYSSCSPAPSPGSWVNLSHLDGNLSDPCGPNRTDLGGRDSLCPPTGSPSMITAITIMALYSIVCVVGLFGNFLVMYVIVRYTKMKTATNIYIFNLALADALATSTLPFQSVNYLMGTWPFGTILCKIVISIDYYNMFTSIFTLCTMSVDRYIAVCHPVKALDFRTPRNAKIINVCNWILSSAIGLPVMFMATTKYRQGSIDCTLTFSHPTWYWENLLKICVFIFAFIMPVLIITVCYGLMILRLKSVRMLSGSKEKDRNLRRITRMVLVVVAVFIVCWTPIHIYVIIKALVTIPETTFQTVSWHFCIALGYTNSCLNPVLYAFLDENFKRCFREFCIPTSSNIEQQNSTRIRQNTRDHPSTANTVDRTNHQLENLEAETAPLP
Chain of Kappa-type opioid receptor (P41145 whole entry): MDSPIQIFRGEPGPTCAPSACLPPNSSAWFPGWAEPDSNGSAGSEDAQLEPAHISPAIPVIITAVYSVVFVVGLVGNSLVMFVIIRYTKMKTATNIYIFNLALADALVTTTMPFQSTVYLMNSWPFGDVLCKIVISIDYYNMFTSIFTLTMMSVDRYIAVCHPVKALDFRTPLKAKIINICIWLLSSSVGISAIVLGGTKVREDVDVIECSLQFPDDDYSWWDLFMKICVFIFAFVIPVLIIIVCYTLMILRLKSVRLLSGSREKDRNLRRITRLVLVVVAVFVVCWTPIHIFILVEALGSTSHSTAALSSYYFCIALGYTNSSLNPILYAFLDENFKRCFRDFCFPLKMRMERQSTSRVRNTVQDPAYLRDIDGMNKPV
Chain of D(1B) dopamine receptor (P21918 whole entry): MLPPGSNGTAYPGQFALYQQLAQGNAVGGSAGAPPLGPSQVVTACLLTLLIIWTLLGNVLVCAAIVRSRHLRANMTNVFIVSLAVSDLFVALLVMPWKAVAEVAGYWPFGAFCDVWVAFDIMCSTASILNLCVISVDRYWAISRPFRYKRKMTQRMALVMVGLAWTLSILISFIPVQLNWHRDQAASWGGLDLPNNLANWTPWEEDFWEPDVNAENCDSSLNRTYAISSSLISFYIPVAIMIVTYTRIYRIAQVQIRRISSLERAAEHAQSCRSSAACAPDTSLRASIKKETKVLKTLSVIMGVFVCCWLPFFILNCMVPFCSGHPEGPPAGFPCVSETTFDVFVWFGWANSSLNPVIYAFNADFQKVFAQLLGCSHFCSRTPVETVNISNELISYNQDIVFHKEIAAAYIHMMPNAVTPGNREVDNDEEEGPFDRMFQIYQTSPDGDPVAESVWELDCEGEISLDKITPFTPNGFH

Ki (D(2) dopamine receptor): 140 nM
Ki [1]: 34 nM
Ki [2]: 4300 nM
Ki [4]: 1.6 nM
Ki [5]: 860 nM
Ki (D(4) dopamine receptor [7]): 0.55 nM
Ki (D(1B) dopamine receptor): 1000 nM
IC50 (D(4) dopamine receptor [9]): 620 nM
Ki (D(1A) dopamine receptor): 360 nM
Ki (Mu-type opioid receptor): 2300 nM
Ki [10]: > 50000 nM
SMILES: COc1ccccc1N1CCN(CCCNC(=O)NN(Cc2ccc(F)cc2)c2ccccc2)CC1
Ratio Ki (Homo sapiens [3]): 250
Ratio Ki (Homo sapiens [6]): 560
Ratio Ki (Homo sapiens [8]): 200
